Insulin prom act: activators of insulin promoter-driven GFP, primary screen, imaging, TRM-6 cells (human fetal islet line), eGFP reporter, cell count; 130,000 compounds, 0.81% hits; AID 1296, 2008; plate-scaled: unstimulated 0, stimulated control 100; activation, % at 2 µM;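 active = activation at 2 µM above a set limit, confirmed on inspection of the cell images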;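 note: share of cells whose green reporter signal exceeds an intensity cutoff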
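test system = TRM-6 insulin promoter–eGFP reporter cells | benchmarks = stimulated versus unstimulated wells as plate controls | read-out basis = percent cells above green-intensity threshold, converted to percent activation versus plate controls | detection = fixed-cell fluorescence microscopy, eGFP plus Hoechst | incubation = tamoxifen pre-incubation 15 h overnight, then compound exposure 48 h at 37 °C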
The depositor's hits bear a star; + = active, no number; [ ] = remark or other dose. Many of the other results were omitted from the sample, so hits are more common in it than they were.

SMILES	Insulin prom act
CC(C)(C)NC(=O)c1cnn(-c2ccccc2)c1NC(=O)c1ccccc1	0
CCCCCCCCOC(=O)C(NC(=O)CCC(=O)Nc1ccc(S(N)(=O)=O)cc1)C(O)c1ccccc1 (configuration not stated)	0
COc1ccc(F)cc1S(=O)(=O)N1CCCN(S(=O)(=O)c2cc(F)ccc2OC)CC1	-75
COc1ccc(/C=N/NC(N)=S)cc1OC(=O)c1ccccc1	4
CC1=NN(C(=O)c2ccc(C)o2)C(O)(c2ccccc2)C1 (configuration not stated)	-3
c1ccc(CC2CCN(C3=Nc4cccc5cccc3c45)CC2)cc1	83*
CN(Cc1ccc(OC(F)F)cc1)Cc1nc2c(Br)cc(Br)cc2c(=O)[nH]1	0
C=CCn1c(COc2cccc3cccnc23)nnc1SCC(=O)O	0
O=C(CSc1nnc(-c2ccncc2)o1)Oc1ccccc1	690*
COc1ccc(N2C(=O)CC(N3CCCC4CCCCC43)C2=O)cc1 (configuration not stated)	6
Cc1c(NC(=O)c2ccccc2)c(=O)n(-c2ccccc2)n1C	-57
CCOC(=O)C1=C(Nc2ccccc2)CC(C)(O)C(C(=O)OCC)C1c1ccc(Cl)cc1 (configuration not stated)	2
Cc1nc2sc3c(c2c(=O)n1N)CCC3	0
CCNc1c(NC(C)=O)c(=O)oc2ccccc12	200*
COCCSc1nnc(NC(=O)c2cc(C(=O)OC)cc([N+](=O)[O-])c2)s1	7
O=C(CCCCCNC(=O)c1ccccc1)C[N+](=O)[O-]	8
O=C(Cn1cccc1C(=O)c1ccccc1)NCc1ccc(Cl)cc1	7
COc1ccc(C2C(C(=O)NCCN(C)C)c3ccccc3C(=O)N2C)cc1OC (configuration not stated)	-7
NC(=O)CSc1nc2ccccc2n1-c1ccccc1	342
C=CCn1c(O)c(C(CC)=NCc2cccnc2)c(=O)[nH]c1=O	-8
CCOC(=O)CSc1nc2ccccc2c(=O)n1CCN1CCOCC1	5
Cc1cccc(NC2=C(NCCO)C(=O)c3ccccc3C2=O)c1	-60
CCOC(=O)C1CCCN(C(=O)Cc2ccc(Cl)cc2)C1 (configuration not stated)	85*
O=C(O)c1ccc(NS(=O)(=O)c2cc(C(=O)O)ccc2Br)cc1	0
Cc1cc(C)c(C)c(S(=O)(=O)NCC(=O)Nc2sc3c(c2C(N)=O)CCCC3)c1C	3
SMILES	Insulin prom act
Cn1nnnc1SCC(=O)NCc1ccccc1	-93
COc1ccc(CCn2c(-c3ccco3)nc3nc4ccccc4nc32)cc1	179*
O=C(Cc1ccccc1F)OCC(=O)N1CCN(C(=O)c2ccco2)CC1	0
COc1ccccc1C(=O)Nc1ccccc1C(=O)N1CCCC1	6
N#C/C(=C\c1cc([N+](=O)[O-])c(N2CCOCC2)cc1N1CCOCC1)c1nc2ccccc2[nH]1	-9
O=C(NNC(=O)C1CC(c2cccs2)=NO1)NC1CCCCC1 (configuration not stated)	107
Cc1ccc2nc(N/C(N)=N/S(=O)(=O)c3ccc([N+](=O)[O-])cc3)nc(C)c2c1	-4
Cn1c(Cn2c(=O)sc3ccccc32)nnc1SCC(=O)N1CCc2ccccc21	62
O=C(CSc1nnc(-c2cccs2)o1)NCC1CN(Cc2ccccc2)CCO1 (configuration not stated)	76*
C=CCN1C(=O)/C(=C/c2ccc(N(C)C)cc2)S/C1=N\c1nnc(CC)s1	163*
CCOc1cccc(C(=O)N2CCCCC2c2cccnc2)c1 (configuration not stated)	164*
CSc1nn2c(C)c(C)c(C)nc2c1C#N	322*
Cc1ccc(NC(=O)/C(C#N)=C/c2ccsc2)c(C)c1	8
Cc1ccc(-n2c(CNc3ccc(F)cc3)nnc2SCC(=O)N2CCCC2)cc1	162*
COC(=O)[C@H](CC(C)C)NC(=O)Nc1cccc(Br)c1	7
O=C(CSc1nnnn1C1CCCCC1)NCc1cccc(C(=O)O)c1	-3
Nc1ccc(N(c2ccccc2)c2ccc(N)cc2)cc1	0
Cc1nc(N)c(C#N)c(-c2ccccc2)c1C	0
COc1ccc(NC(=O)Nc2ccc3c(c2)N(C)C(=O)CS3)cc1Cl	0
Cc1ccc(-c2nnc(SCC(=O)N3CCCc4ccccc43)n2N)cc1	-9
COc1cc(/C=C(\C#N)c2nc3ccccc3[nH]2)cc(Br)c1OCc1ccc(F)cc1	-7
CSc1nccc(-c2nn(-c3ccc(C)cc3)ccc2=O)n1	-8
COC(=O)c1c(NC(=O)CSc2nnnn2-c2ccccc2)sc2c1CCCC2	3
Cc1cc(Cl)cc(Cl)c1OCCOCCN(C)C	129
CCc1cc2c(NCCN3CCCCC3)ncnc2s1	-9
SMILES	Insulin prom act
C=CCOc1c(Br)cc(/C=N/Nc2ccc(C(=O)O)cc2)cc1OCC	107
COc1ccccc1N1C(=O)C(Cl)=C(Nc2ccccc2O)C1=O	379*
COCCNC(=O)CN(C(=O)c1ccc(N2CCCC2)nc1)c1ccccc1	773*
Cc1ccc(Nc2nc3ccccc3[nH]2)nc1	-13
CCN(CC(=O)NCc1cccs1)S(=O)(=O)c1ccc(C(C)C)cc1	6
Cc1ccc(-n2nnnc2SCC(=O)N2CCCCC2)cc1	3
COc1ccc(OCCC(=O)NC2CCCCC2)cc1	-6
Brc1ccc(CSc2nnc(-c3ccccn3)n2Cc2ccco2)cc1	0
Cc1ccc(C)c(C(=O)CN2C3=NCCCN3c3ccccc32)c1	0
CSc1c[n+]2c(n1C)CCC2	6
CCCCN(CCCC)NC(=O)c1ccccc1	-7
CC(C)C[C@@H]1NC(=O)[C@H](Cc2ccc(O)cc2)NC(=O)c2cc([N+](=O)[O-])cc(I)c2NCCC[C@@H](C(N)=O)NC1=O	5
COC(=O)Cc1ccc(NC(=S)Nc2ccc(N3CCOCC3)cc2)cc1	-6
OCc1nc2ccccc2n1CC(O)Cn1ccc2ccccc21 (configuration not stated)	91*
O=C(Nc1ccccc1C(=O)NCC1CCCO1)c1ccc(Cl)cc1Cl (configuration not stated)	-6
O=C(CSc1ncccn1)NN=C1CCCCCC1	-67
CCN(C(=O)c1cc(Cl)ccc1OC)c1ccccc1C	543*
Cc1ccc(-c2nc(C(=O)O)cs2)cc1	146
CCOC(=O)NC1(C(F)(F)F)NC(=O)N(Cc2ccco2)C1=O (configuration not stated)	8
O=[N+]([O-])c1ccc(Cc2nnc(-c3ccccc3Cl)o2)cc1	344*
CCC1c2ccc(C)n2CCN1C(=O)Nc1cc(Cl)ccc1OC (configuration not stated)	143
Cc1cc(C)c(OCC(=O)Nc2nnn(C)n2)c(Br)c1	77*
COc1ccc(CCNC(=O)C(C)Sc2ccccc2)cc1OC (configuration not stated)	-3
COc1ccc(N2CCN(Cc3nc4ccccc4c(=O)[nH]3)CC2)cc1	579*
CC(=O)N(c1ccc(Cl)cc1)c1nc(C)cc(C)c1C#N	-7
CCCc1cc(NCc2ccccn2)n2c(nc3ccccc32)c1C#N	0
Cc1ccc(OCC(=O)Nc2ccc(N3CCCC3)cc2)cc1C	163*

Screens as filed in PubChem BioAssay.
